ZTA counter: counter-screen for EBNA-1 inhibitors: inhibitors of Epstein-Barr virus ZTA. inhibition, % at 11 µM. hit rate 0.15% among 320,000. ZTA-DNA binding, fluorescence polarization. P03206; in the data active = inhibition above about 33%
Target sequence (P03206 whole entry, looked up): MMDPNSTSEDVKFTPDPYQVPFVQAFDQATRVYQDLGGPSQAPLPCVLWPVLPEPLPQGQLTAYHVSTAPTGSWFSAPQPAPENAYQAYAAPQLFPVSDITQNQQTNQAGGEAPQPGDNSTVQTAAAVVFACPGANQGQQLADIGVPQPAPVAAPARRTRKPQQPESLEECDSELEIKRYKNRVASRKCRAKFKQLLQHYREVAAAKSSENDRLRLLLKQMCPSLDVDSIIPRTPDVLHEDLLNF
PfM18AAP inh-1: PfM18AAP enzyme inhibition | recombinant PfM18AAP, H-Glu-NHMec fluorogenic cleavage | inhibition, % at 7.35 µM | hit rate 1.2% among 290,000 | AID 1822;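 active = inhibition above the campaign mean inhibition over all tested compounds plus 3 SD, cut at about 28% in these data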;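 also: 0% = plate median of test compound wells and 100% = 2 mM ZnCl2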
HCV NS3 hel inh: inhibitors of Hepatitis C virus NS3 helicase | inhibition, % at 10.9 µM | NS3 helicase DNA unwinding, Cy5 molecular beacon fluorescence | hit rate 0.56% among 290,000;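 active = inhibition above the mean of all tested compounds plus 3 SD, set per campaign, cut at about 35% in these data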;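 also: 0% = DMSO wells and 100% = thioflavine S control wells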
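System: NS3 helicase fragment of HCV / Schedule: 1 h at 25 °C / Control set: DMSO alone as 0% and 110 µM thioflavine S as 100% / Reagent: Cy5/quencher beacon DNA duplex and ATP to start / Technique: Cy5 fluorescence / Replication: singlicate / Evaluation: % inhibition of end-to-start signal ratio versus controls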
core dimer inh: blocks dimerization of HCV core protein. TR-FRET GST/Flag-core106 dimerization, 1536-well. AID 1899. hit rate 0.33% among 300,000. inhibition, % at 5 µM;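 active = inhibition above the mean of all tested compounds plus 3 SD, set per screening campaign, cut at about 45% in these data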
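Assay system: GST-tagged and Flag-tagged HCV core protein residues 1-106 / Times: compound-protein-antibody incubation 4 h at 22.5 °C / Signal: time-resolved FRET, ex 340 nm, em 617 and 671 nm / Evaluation: % inhibition based on acceptor/donor emission ratio / Benchmarks: wells lacking GST-core106 and wells with excess unlabelled core106 / Repeats: singlicate, one well per compound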
ALR H2O2 inh: human ALR oxidase inhibition via reduced H2O2. P55789. purified ALR, DTT oxidation, H2O2 HRP-luminol luminescence. inhibition, % (test concentration not listed). hit rate 3.8% among 290,000. AID 485317;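 active = mean replicate inhibition above about 79%, with every replicate also reaching it, limit read from the data; inconclusive = only one of the two criteria met; inactive = mean below limit and not every replicate reaching it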
Target sequence (P55789 whole entry, looked up): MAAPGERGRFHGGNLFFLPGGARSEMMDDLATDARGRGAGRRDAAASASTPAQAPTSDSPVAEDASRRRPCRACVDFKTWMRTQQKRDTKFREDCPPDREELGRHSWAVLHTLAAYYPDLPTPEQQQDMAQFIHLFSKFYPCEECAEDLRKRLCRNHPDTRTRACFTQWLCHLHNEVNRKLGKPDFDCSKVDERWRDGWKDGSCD
EBNA-1 inhibitor: blocks EBNA-1 binding to DNA; EBNA-1 DNA binding, fluorescence polarization; inhibition, % at 14.8 µM; hit rate 0.34% among 300,000; AID 1950; in the data active = inhibition above about 28%
PfM18AAP inh-2: confirmation of Plasmodium falciparum M18 aspartyl aminopeptidase inhibitors; shares compounds with PfM18AAP inh-1; recombinant PfM18AAP, H-Glu-NHMec fluorogenic cleavage; inhibition, % at 7.35 µM; hit rate 28% among 2,400;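 active = mean inhibition over replicate wells above the hit cutoff set for the earlier primary screen, cut at about 29% in these data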;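 also: 0% = median of test compound wells and 100% = 2 mM ZnCl2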
CTSL1 confirm: counter-screen for PFM18AAP inhibitors: confirmation of human cathepsin L inhibitors. shares compounds with PfM18AAP inh-1. purified cathepsin L1, Z-Leu-Arg-MCA fluorescence. inhibition, % at 5.96 µM. 2,400 tested, under 10 active. AID 2178;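 active = average inhibition across replicates above the hit cutoff set in the earlier primary screen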;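 also: 0% = median of test compound wells and 100% = Z-Phe-Ala-diazomethylketone 1 µM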
Active calls of the source: *; u = inconclusive; x = not tested or not shown. In the library only some 5.2% were active in any assay of this set; here they are far more common.

SMILES	ZTA counter	PfM18AAP inh-1	HCV NS3 hel inh	core dimer inh	ALR H2O2 inh	EBNA-1 inhibitor	PfM18AAP inh-2	CTSL1 confirm
Clc1cnc(N/N=C/c2ccco2)c(Cl)c1	7	47*	4	-9	39	-2	-29	-5
O=C(CCN1CCCC1=O)NC1CCCc2c1cnn2-c1ccc(F)cc1F (centres undefined)	1	-6	4	-11	-15	11	x	x
NC(=O)c1ccc(NC(=O)CSc2nnc(C3CCCCC3)n2N)cc1	5	-3	3	-6	-5	-4	x	x
CC(=O)NC(CC(=O)NNC(=O)c1cc2ccccc2cc1O)c1ccccc1 (centres undefined)	24	32*	6	1	4	7	-16	1
CC(=O)c1ccc(C(=O)N2CCCC(Nc3ccccc3)C2)s1 (centres undefined)	8	0	-8	4	u	0	x	x
Cn1c(CSc2ncn[nH]2)nc2ccccc21	-6	53*	4	-1	-3	-2	10	-5
CCC(NC(=O)Nc1ccc(O)cc1)(C(F)(F)F)C(F)(F)F	-2	39*	27	-9	99*	-1	-88	-1
FC(F)(F)c1ccccc1NC(=S)Nn1cnnc1	x	75*	5	x	-7	x	56*	-2
COc1ccc(OC2CCN(S(=O)(=O)c3ccc(C(C)=O)cc3)CC2)cc1	-20	-5	9	4	2	0	x	x
C=CCn1c(CSCc2ccc(F)cc2)n[nH]c1=S	6	15	11	-1	68	0	x	x
COc1cccc(C(=O)CSc2nccn2C)c1	0	1	-6	4	15	4	x	x
CSCC[C@H](NC(=O)N1CCn2c1nc1ccccc12)C(=O)N[C@@H](C(=O)O)c1ccccc1	-15	51*	10	-1	-10	-9	42*	-5
CCCNS(=O)(=O)c1cccc(C(=O)NNC(=O)c2cc(C)oc2C)c1	-10	x	x	-9	16	5	x	x
Nc1nonc1-n1nnc(C(=O)N/N=C/c2ccccc2)c1CN1CCc2ccccc21	14	1	2	30	x	-9	x	x
N#Cc1c(N)sc2c1CCCCCC2	13	43*	11	-2	99*	9	-6	0
O=C(C1=C(O)C(=O)N(Cc2ccco2)C1c1cccc(O)c1)c1ccco1 (centres undefined)	-22	4	5	-2	4	-2	x	x
CCOC(=O)Nc1sc2c(c1C(N)=O)CCC(C)C2 (centres undefined)	0	-4	-7	-3	-9	8	x	x
Cc1cc(SCC(=O)N/N=C/c2ccc(O)c(O)c2)c(C)cc1Br	14	54*	-1	1	99*	7	36*	-3
CC(C)(C)c1cc(C(=S)N2CCN(CCO)CC2)cc(C(C)(C)C)c1O	2	36*	-15	-3	17	4	-7	2
CCC(Oc1ccc(C)c(C)c1)C(=O)N1CCCN(C)CC1 (centres undefined)	8	-1	-21	1	-2	2	x	x
CC(=O)Nc1ccc(S(=O)(=O)N2CCc3cc4c(cc3C2)OCCCO4)cc1	-1	11	8	-3	-2	-12	x	x
CCC(=O)c1ccc(OCC(=O)OC(C)C(=O)N2CCc3ccccc32)cc1 (centres undefined)	6	x	x	6	x	6	x	x
COCCCN1C(=O)/C(=C\c2ccc3c(c2)OCO3)C(C(=O)OC)=C1C	0	52*	14	0	x	6	-27	3
COc1ccc(C2=NN(C(=O)CCC(=O)O)C(c3ccccc3F)C2)cc1 (centres undefined)	7	0	3	-2	-5	-5	x	x
O=C(O)C(c1ccccc1)N1C(=O)/C(=C\c2ccc(O)c(O)c2)SC1=S (centres undefined)	0	49*	-10	-16	99*	-1	28*	-2
CCOC(=O)C1=C(C)N(C)C(=O)NC1c1c(O)ccc2ccccc12 (centres undefined)	18	6	6	8	-18	9	x	x
Nc1nc(Sc2ccc(C(F)(F)F)cc2[N+](=O)[O-])n[nH]1	10	63*	2	-4	-24	-4	56*	-6
